Assay results as given in ChEMBL document CHEMBL5244263, “Studies on fragment-based design of allosteric inhibitors of human factor XIa” (Bioorg Med Chem, 2020).
Calls of active or inactive are those of the source. The rule behind the calls is not given here.

Key:
[1] = target: Coagulation factor IX (Homo sapiens) (UniProt P00740); test: Inhibition of human FIXa at 500 uM by chromogenic substrate hydrolysis assay
Coagulation factor XI [2] = target: T1, Coagulation factor XI (Homo sapiens, UniProt P03951); test: Inhibition of human FXIa using S-2366 as chromogenic substrate preincubated with enzyme for 10 mins followed by substrate addition by spectrophotometric analysis
Coagulation factor XI [3] = target: T1, Coagulation factor XI; test: Inhibition of human FXIa using S-2366 as chromogenic substrate preincubated with enzyme for 10 mins followed by substrate addition by spectrophotometric analysis relative to control; design: concentration or dose not given beside the values
Outline: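 hFXIa (0.765 nM final) preincubated with inhibitor or reference solution for 10 min at 37 °C in pH 7.4 buffer (50 mM Tris-HCl, 150 mM NaCl, 0.1% PEG8000, 0.02% Tween80). S-2366 (345 μM final) then added, and residual activity read on a microplate reader.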

[4] = Selectivity for inhibition of human FXIa over bovine alpha-chymotrypsin
Homo sapiens [5] = species on record: Homo sapiens; test: Selectivity for inhibition of human FXIa over human FIXa
[6] = Selectivity for inhibition of human FXIa over bovine trypsin
Bos taurus = species on record: Bos taurus; test: Inhibition of bovine trypsin using S-2222 as chromogenic substrate at 500 uM by chromogenic substrate hydrolysis assay
[7] = target: Prothrombin (Homo sapiens) (UniProt P00734); test: Inhibition of human thrombin at 500 uM by chromogenic substrate hydrolysis assay
[8] = target: Chymotrypsinogen A (Bos taurus) (UniProt P00766); test: Inhibition of bovine alpha-chymotrypsin at 500 uM by chromogenic substrate hydrolysis assay
Homo sapiens [9] = species on record: Homo sapiens; test: Selectivity for inhibition of human FXIa over FVIIa (unknown origin)
Homo sapiens [10] = species on record: Homo sapiens; test: Selectivity for inhibition of human FXIa over Kallikrein in human plasma; type: cell-free
[11] = target: Coagulation factor X (Homo sapiens) (UniProt P00742); test: Inhibition of human FXa using methoxycarbonyl-D-cyclohexylglycyl-Gly-Arg-p-nitroanilide as substrate at 500 uM by chromogenic substrate hydrolysis assay
Homo sapiens [12] = species on record: Homo sapiens; test: Selectivity for inhibition of human FXIa over human thrombin
[13] = target: T2, Coagulation factor VII (Homo sapiens) (UniProt P08709); test: Inhibition of FVIIa (unknown origin) at 500 uM by chromogenic substrate hydrolysis assay
T2 sequence (whole entry): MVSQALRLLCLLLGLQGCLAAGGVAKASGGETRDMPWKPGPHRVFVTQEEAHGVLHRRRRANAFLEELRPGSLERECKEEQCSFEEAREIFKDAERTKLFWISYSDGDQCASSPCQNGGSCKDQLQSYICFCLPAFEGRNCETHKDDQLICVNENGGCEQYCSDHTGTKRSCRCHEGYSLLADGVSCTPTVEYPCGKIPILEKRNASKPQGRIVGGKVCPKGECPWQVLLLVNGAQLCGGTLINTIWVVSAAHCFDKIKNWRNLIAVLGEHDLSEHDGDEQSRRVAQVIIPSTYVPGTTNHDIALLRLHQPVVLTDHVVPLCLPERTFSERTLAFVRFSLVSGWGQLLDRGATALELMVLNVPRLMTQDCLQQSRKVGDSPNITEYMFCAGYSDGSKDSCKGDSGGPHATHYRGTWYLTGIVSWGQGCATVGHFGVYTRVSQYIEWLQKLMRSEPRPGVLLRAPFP

[14] = target: Plasma kallikrein (Homo sapiens) (UniProt P03952); test: Inhibition of Kallikrein in human plasma at 500 uM by chromogenic substrate hydrolysis assay; type: cell-free
Homo sapiens [15] = species on record: Homo sapiens; test: Selectivity for inhibition of human FXIa over human FXa

Sequence of Coagulation factor IX (Homo sapiens) (P00740 47-191 limits assumed): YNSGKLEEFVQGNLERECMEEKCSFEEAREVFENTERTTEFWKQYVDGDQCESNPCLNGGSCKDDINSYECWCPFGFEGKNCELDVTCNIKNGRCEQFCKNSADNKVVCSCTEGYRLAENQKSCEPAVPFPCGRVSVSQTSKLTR
Sequence of Coagulation factor IX (Homo sapiens) (P00740 227-461 limits assumed): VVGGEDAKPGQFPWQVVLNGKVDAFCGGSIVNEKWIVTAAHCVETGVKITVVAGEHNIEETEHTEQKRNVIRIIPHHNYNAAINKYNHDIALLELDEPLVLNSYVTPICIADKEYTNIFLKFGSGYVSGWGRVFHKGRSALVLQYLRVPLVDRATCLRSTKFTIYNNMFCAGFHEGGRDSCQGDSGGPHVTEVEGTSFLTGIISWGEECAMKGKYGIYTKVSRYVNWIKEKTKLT
Sequence of Coagulation factor X (Homo sapiens) (P00742 41-179 limits assumed): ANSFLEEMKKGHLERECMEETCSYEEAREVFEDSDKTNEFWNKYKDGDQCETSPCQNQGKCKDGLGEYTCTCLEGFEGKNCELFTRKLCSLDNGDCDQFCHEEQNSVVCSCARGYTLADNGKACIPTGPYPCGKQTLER
Sequence of Coagulation factor X (Homo sapiens) (P00742 235-488 limits assumed): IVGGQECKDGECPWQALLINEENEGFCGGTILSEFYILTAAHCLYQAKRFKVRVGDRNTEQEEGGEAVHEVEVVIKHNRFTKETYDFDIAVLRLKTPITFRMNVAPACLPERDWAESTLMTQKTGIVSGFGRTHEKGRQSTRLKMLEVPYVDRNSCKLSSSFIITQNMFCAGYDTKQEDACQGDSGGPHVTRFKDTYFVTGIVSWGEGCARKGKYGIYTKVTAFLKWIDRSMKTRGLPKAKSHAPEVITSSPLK
T1 sequence (P03951 19-387 limits assumed): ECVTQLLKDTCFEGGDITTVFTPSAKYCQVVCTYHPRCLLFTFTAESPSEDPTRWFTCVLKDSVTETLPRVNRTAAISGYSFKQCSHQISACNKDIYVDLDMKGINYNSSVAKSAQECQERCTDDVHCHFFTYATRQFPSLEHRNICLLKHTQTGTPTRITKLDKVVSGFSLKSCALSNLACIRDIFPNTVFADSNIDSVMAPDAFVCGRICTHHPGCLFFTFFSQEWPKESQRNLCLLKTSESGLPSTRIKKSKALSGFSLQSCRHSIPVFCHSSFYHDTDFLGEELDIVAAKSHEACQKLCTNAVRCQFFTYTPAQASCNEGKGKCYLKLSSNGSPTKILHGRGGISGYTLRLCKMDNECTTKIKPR
T1 sequence (P03951 388-625 limits assumed): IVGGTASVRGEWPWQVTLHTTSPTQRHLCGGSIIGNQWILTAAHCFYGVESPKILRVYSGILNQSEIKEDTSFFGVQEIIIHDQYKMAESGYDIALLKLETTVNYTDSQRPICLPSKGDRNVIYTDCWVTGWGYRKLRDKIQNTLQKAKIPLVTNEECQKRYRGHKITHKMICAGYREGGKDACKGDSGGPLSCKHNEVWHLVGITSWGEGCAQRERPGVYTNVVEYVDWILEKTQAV
Sequence of Plasma kallikrein (Homo sapiens) (P03952 20-390 limits assumed): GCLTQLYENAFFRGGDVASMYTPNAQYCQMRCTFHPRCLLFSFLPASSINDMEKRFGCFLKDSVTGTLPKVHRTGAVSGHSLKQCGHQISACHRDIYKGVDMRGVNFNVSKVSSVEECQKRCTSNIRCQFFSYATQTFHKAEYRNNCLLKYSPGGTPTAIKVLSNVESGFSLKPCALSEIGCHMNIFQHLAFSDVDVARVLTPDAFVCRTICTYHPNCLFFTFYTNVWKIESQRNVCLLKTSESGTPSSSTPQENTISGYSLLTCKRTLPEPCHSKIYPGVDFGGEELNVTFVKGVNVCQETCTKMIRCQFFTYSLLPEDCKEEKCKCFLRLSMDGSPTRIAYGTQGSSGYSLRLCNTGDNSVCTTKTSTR
Sequence of Plasma kallikrein (Homo sapiens) (P03952 391-638 limits assumed): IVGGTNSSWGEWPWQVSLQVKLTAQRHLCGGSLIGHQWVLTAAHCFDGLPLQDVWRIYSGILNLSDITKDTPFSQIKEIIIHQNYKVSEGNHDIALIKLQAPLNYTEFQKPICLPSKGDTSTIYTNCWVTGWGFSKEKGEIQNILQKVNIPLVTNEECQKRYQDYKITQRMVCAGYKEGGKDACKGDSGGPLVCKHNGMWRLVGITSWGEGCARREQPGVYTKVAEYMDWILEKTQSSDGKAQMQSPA

Row | Structure (SMILES) | inhibition [1] | IC50 (Coagulation factor XI [2]) | inhibition (Coagulation factor XI [3]) | Selectivity ratio [4] | Selectivity ratio (Homo sapiens [5]) | Selectivity ratio [6] | inhibition (Bos taurus) | inhibition [7] | inhibition [8] | Selectivity ratio (Homo sapiens [9]) | Selectivity ratio (Homo sapiens [10]) | inhibition [11] | Selectivity ratio (Homo sapiens [12]) | inhibition [13] | inhibition [14] | Selectivity ratio (Homo sapiens [15])
1 | O=c1c2ccccc2nc(-c2ccc(OS(=O)(=O)O)cc2)n1CCCCCCCCCn1cc(Cn2c(-c3ccc(OS(=O)(=O)O)cc3)nc3ccccc3c2=O)nn1 | inactive | 34 µM | 100% | > 63 | > 63 | > 63 | inactive | inactive | inactive | > 63 | > 63 | inactive | > 63 | inactive | inactive | > 63
2 | O=c1c2ccccc2nc(-c2ccc(OS(=O)(=O)O)cc2)n1CCCCCCCCCCCn1cc(Cn2c(-c3ccc(OS(=O)(=O)O)cc3)nc3ccccc3c2=O)nn1 | inactive | 30 µM | 98% | > 63 | > 63 | > 63 | inactive | inactive | inactive | > 63 | > 63 | inactive | > 63 | inactive | inactive | > 63
3 | O=c1c2ccccc2nc(-c2cccc(OS(=O)(=O)O)c2)n1C/C=C/Cn1c(-c2cccc(OS(=O)(=O)O)c2)nc2ccccc2c1=O | inactive | 415 µM | 96% | > 63 | > 63 | > 63 | inactive | inactive | inactive | > 63 | > 63 | inactive | > 63 | inactive | inactive | > 63
4 | O=c1c2ccccc2nc(-c2cccc(OS(=O)(=O)O)c2)n1CCCCCCn1c(-c2cccc(OS(=O)(=O)O)c2)nc2ccccc2c1=O | inactive | 53 µM | 96% | > 63 | > 63 | > 63 | inactive | inactive | inactive | > 63 | > 63 | inactive | > 63 | inactive | inactive | > 63
5 | O=c1c2ccccc2nc(-c2ccc(OS(=O)(=O)O)cc2)n1CCCCCCCCCCCCn1cc(Cn2c(-c3ccc(OS(=O)(=O)O)cc3)nc3ccccc3c2=O)nn1 | inactive | 35 µM | 112% | > 63 | > 63 | > 63 | inactive | inactive | inactive | > 63 | > 63 | inactive | > 63 | inactive | inactive | > 63
6 | COc1ccc2nc(-c3ccc(OS(=O)(=O)O)cc3)n(CCCCCCn3c(-c4ccc(OS(=O)(=O)O)cc4)nc4ccc(OC)cc4c3=O)c(=O)c2c1 | inactive | 35 µM | 95% | > 63 | > 63 | > 63 | inactive | inactive | inactive | > 63 | > 63 | inactive | > 63 | inactive | inactive | > 63
